Experimental data taken from paper PMC4460194 (Current Therapeutic Research, Clinical and Experimental, 2015).
Where two headings read alike, the source gives them in different places.

Assays:
[1] = animal studies, tissue distribution; cited from earlier work
[2] = did not convert to Pi-LAC; cited from earlier work
[3] = system: albumin and alpha-1-acid glycoprotein; settings: primarily to albumin and alpha-1-acid glycoprotein; cited from earlier work
[4] = format: in vivo, human (healthy Chinese volunteers); settings: for Cav: 2 mg multiple dose
Summary of the method: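 Healthy Chinese volunteers (18–27 years, BMI 19–24) took a 2-mg tablet of the test compound orally once daily for 6 days. Predose samples were taken on days 3–5. On day 6, samples were taken predose and from 0.25 to 48 h. Heparinised plasma was stored at –20°C and extracted into diethyl ether-dichloromethane. LC-MS/MS range was 0.287–287 ng/mL. Noncompartmental analysis; accumulation index = AUC(multiple-dose)/AUC(single-dose).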

[5] = Stability tests of the analyte in human plasma; format: in vitro ADME
[6] = OATP 388GA + 388GG mutant group vs 388AA wild-type group; cited from earlier work
Tolerability assessment = format: in vivo, human (healthy Chinese volunteers); settings: single doses of 1 mg, 2 mg, or 4 mg and multiple doses of 2 mg once daily for 6 days, all subjects
[7] = Single-dose pharmacokinetic study of pitavastatin calcium tablets; format: in vivo, human (healthy Chinese volunteers); settings: for half-life / AUC(0-inf) / AUC(0-t) / Tmax / Vd / clearance / Cmax: human, plasma
Summary of the method: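 Randomized 3-way crossover in healthy Chinese volunteers (6 male, 6 female) with 5-day washouts. Single oral 1, 2 or 4 mg tablets were given after a 12-h fast with 200 mL water; meals at 4 and 10 h. Venous samples were taken predose and from 0.25 to 36 h. Heparinised plasma was analysed by LC-MS/MS (0.287–287 ng/mL). Noncompartmental analysis: Cmax/Tmax observed; AUC0–t by linear trapezoidal rule; AUC0–∞ = AUC0–t + Ct/λ.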

[8] = multiple dose 2 mg once daily for 6 days, n = 11, mean (SD)

For `O=C(O)C[C@H](O)C[C@H](O)/C=C/c1c(C2CC2)nc2ccccc2c1-c1ccc(F)cc1` [pitavastatin], the “liver levels relative to plasma” value [1] is given as “approximately 54 times”, the “stability in human plasma (conversion to Pi-LAC)” value [2] is given as “stable” and the protein binding ratio [3] is given as 96%. For the same compound, the “accumulation index (Cmax, multiple-dose/Cmax, single-dose)” value ([4]; 2 mg multiple dose vs 2 mg single dose, mean (SD)) was 0.85 (0.23), the “accumulation index (AUC)” value ([4]; 2 mg multiple dose vs 2 mg single dose, ratio of AUC, mean (SD)) was 0.98 (0.28) and the Cav ([4]; female (n = 6), mean (SD)) was 11.65 (6.58) ng/mL. For the same compound, the Cav ([4]; male (n = 5), mean (SD)) was 10.32 (1.86) ng/mL, the “steady state of plasma pitavastatin concentration achieved” value ([4]; 2 mg once daily, day of multiple dosing) was about 4 days and the “Cav (steady-state concentration)” value [4, 8] was 11.05 (4.85) ng/mL. The “Cmin (steady-state trough concentration)” value [4, 8] was 2.58 (0.92) ng/mL, the “stability in human plasma” value ([5]; after 3 freeze-thaw cycles (80°C to room temperature)) was “stable” and the “stability in human plasma” value ([5]; at −20°C for 80 days) was “stable”. For the same compound, the “stability of processed samples” value ([5]; processed samples at room temperature for 8 hours) was “stable”, the “AUC higher than wild type” value [6] was “about 80%” and the “Cmax higher than wild type” value [6] was about 71%. For the same compound, the “oral elimination lower than wild type” value [6] was “about 35%”, the tolerability (Tolerability assessment) was “well tolerated” and the half-life ([7]; both, oral) was about 10 h. It also gave an AUC(0-inf) ([7]; both, oral, 1 mg) of 206 ng·h/mL, an AUC(0-t) ([7]; both, oral, 1 mg) of 190 ng·h/mL and a Tmax ([7]; both, oral, 1 mg) of 0.63 h. The Vd ([7]; both, oral, 1 mg) was 79.9 L, the clearance ([7]; both, oral, 1 mg) was 84.8 mL/min and the half-life ([7]; both, oral, 1 mg) was 11 h. The AUC(0-inf) ([7]; both, oral, 2 mg) was 321 ng·h/mL, the AUC(0-t) ([7]; both, oral, 2 mg) was 308 ng·h/mL and the Tmax ([7]; both, oral, 2 mg) was 0.65 h. For the same compound, the Vd ([7]; both, oral, 2 mg) was 86.9 L, the clearance ([7]; both, oral, 2 mg) was 108 mL/min and the half-life ([7]; both, oral, 2 mg) was 9.52 h. For the same compound, the AUC(0-inf) ([7]; both, oral, 4 mg) was 828 ng·h/mL, the AUC(0-t) ([7]; both, oral, 4 mg) was 785 ng·h/mL and the Tmax ([7]; both, oral, 4 mg) was 0.79 h. For the same compound, the Vd ([7]; both, oral, 4 mg) was 72.5 L, the clearance ([7]; both, oral, 4 mg) was 85.5 mL/min and the half-life ([7]; both, oral, 4 mg) was 10.4 h. The Tmax ([7]; both, po) was at most 1 h, the Cmax ([7]; both, po, 1 mg) was 66.8 ng/mL and the Cmax ([7]; both, po, 2 mg) was 106 ng/mL. The Cmax ([7]; both, po, 4 mg) was 233 ng/mL, the AUC(0-t) ([7]; female, oral, 1 mg) was 204 ng·h/mL and the Cmax ([7]; female, oral, 1 mg) was 71 ng/mL. It also gave a Tmax ([7]; female, oral, 1 mg) of 0.67 h, a Vd ([7]; female, oral, 1 mg) of 73.3 L and a clearance ([7]; female, oral, 1 mg) of 77.5 mL/min. It also gave a half-life ([7]; female, oral, 1 mg) of 9.69 h, an AUC(0-t) ([7]; female, oral, 2 mg) of 330 ng·h/mL and a Cmax ([7]; female, oral, 2 mg) of 114 ng/mL. The Tmax ([7]; female, oral, 2 mg) was 0.67 h, the Vd ([7]; female, oral, 2 mg) was 87.5 L and the clearance ([7]; female, oral, 2 mg) was 102 mL/min. The half-life ([7]; female, oral, 2 mg) was 9.95 h, the Cmax ([7]; female, oral, 4 mg) was 253 ng/mL and the Tmax ([7]; female, oral, 4 mg) was 0.9 h. It also gave a Vd ([7]; female, oral, 4 mg) of 72.7 L, a clearance ([7]; female, oral, 4 mg) of 83 mL/min and a half-life ([7]; female, oral, 4 mg) of 11.8 h. For the same compound, the AUC(0-t) ([7]; male, oral, 1 mg) was 176 ng·h/mL, the Cmax ([7]; male, oral, 1 mg) was 62.6 ng/mL and the Tmax ([7]; male, oral, 1 mg) was 0.58 h. The Vd ([7]; male, oral, 1 mg) was 86.4 L, the clearance ([7]; male, oral, 1 mg) was 92 mL/min and the half-life ([7]; male, oral, 1 mg) was 12.3 h. It also gave an AUC(0-t) ([7]; male, oral, 2 mg) of 286 ng·h/mL, a Cmax ([7]; male, oral, 2 mg) of 98.4 ng/mL and a Tmax ([7]; male, oral, 2 mg) of 0.63 h. The Vd ([7]; male, oral, 2 mg) was 86.4 L, the clearance ([7]; male, oral, 2 mg) was 114 mL/min and the half-life ([7]; male, oral, 2 mg) was 9.08 h. For the same compound, the AUC(0-t) ([7]; male, oral, 4 mg) was 690 ng·h/mL, the Cmax ([7]; male, oral, 4 mg) was 209 ng/mL and the Tmax ([7]; male, oral, 4 mg) was 0.65 h. For the same compound, the Vd ([7]; male, oral, 4 mg) was 72.2 L, the clearance ([7]; male, oral, 4 mg) was 98.5 mL/min and the half-life ([7]; male, oral, 4 mg) was 8.72 h. The “correlation coefficient of dose-proportionality linear regression for AUC0−t” value ([7]; single dosing 1 mg, 2 mg, 4 mg) was 0.92, the “correlation coefficient of dose-proportionality linear regression for AUC0−∞” value ([7]; single dosing 1 mg, 2 mg, 4 mg) was 0.91 and the “correlation coefficient of dose-proportionality linear regression for Cmax” value ([7]; single dosing 1 mg, 2 mg, 4 mg) was 0.86.
